Measured values reported in ChEMBL document CHEMBL1132626 (J Med Chem, 1999).

Key:
[1] = target: T1, Prostaglandin G/H synthase 2 (Homo sapiens, UniProt P35354); format: cell-based, CHO
T1 sequence (P35354 whole entry): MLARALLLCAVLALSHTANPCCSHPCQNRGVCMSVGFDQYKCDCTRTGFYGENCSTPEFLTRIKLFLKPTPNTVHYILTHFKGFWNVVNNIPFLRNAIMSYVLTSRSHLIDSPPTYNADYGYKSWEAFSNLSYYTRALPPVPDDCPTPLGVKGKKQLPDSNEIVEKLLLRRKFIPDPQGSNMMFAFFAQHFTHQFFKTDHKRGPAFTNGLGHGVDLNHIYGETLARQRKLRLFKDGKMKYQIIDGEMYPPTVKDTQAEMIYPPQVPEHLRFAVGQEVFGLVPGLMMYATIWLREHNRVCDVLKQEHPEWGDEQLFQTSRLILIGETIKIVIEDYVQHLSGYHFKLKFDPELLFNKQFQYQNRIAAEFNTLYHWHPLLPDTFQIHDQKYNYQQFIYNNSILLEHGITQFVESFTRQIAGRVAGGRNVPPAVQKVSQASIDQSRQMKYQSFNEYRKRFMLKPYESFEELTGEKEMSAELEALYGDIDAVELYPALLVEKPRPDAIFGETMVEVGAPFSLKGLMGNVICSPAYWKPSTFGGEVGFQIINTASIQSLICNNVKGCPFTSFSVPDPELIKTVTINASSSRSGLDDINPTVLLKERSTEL

[2] = target: T2, Prostaglandin G/H synthase 1 (Homo sapiens, UniProt P23219)
[3] = target: T2, Prostaglandin G/H synthase 1; format: tissue-based, Blood
[4] = target: T1, Prostaglandin G/H synthase 2; format: tissue-based, Blood
Rattus norvegicus [5] = test: In vivo efficacy was evaluated in adjuvant arthritis(21 day); format: functional; conditions: 504 h, read-out: ID50 (the source's name)
How it was run: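 Arthritis was induced in female Lewis rats (7 weeks, 144–172 g) by intradermal left hind footpad injection of 0.5 mg Mycobacterium butyricum in light mineral oil; 10 rats/group. Secondary-paw volume, body weight and radiographs were recorded on days 0, 14 and 21. Analysis used two-factor repeated-measures ANOVA with Dunnett's test.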

Rattus norvegicus [6] = test: In vivo efficacy was evaluated using a LPS-induced rat pyresis model as ED50.
Rattus norvegicus [7] = test: In vivo efficacy was evaluated using a carrageenan-induced rat paw edema model as ED50.; format: functional
How it was run: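 Male Sprague–Dawley rats (150–200 g) were fasted overnight and dosed po in vehicle (1% methocel or 5% Tween 80). After 1 h, baseline paw volume was measured by plethysmometry and 1% carrageenan in saline was injected subplantarly (500 µg/paw). Paw swelling was measured 3 h later and % inhibition calculated versus vehicle. ED50 used ≥4 dose points with 5 rats/group.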

Rattus norvegicus [8] = test: Compound was tested for 10 days at 100 mg/kg/day in rats activity measured as Cr leakage; Clean; format: functional, organism-based
Rattus norvegicus [9] = test: In vivo efficacy was evaluated using a carrageenan-induced rat hyperalgesia model as ED50.; format: functional
How it was run: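 Male Sprague–Dawley rats (90–110 g) received intraplantar carrageenan (4.5 mg/paw). Compound was given orally 2 h after carrageenan. One hour later, the vocalization response to compression of the injected paw was measured with an algesiometer. ID50 was derived from at least four dose points.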

T2 sequence (P23219 whole entry): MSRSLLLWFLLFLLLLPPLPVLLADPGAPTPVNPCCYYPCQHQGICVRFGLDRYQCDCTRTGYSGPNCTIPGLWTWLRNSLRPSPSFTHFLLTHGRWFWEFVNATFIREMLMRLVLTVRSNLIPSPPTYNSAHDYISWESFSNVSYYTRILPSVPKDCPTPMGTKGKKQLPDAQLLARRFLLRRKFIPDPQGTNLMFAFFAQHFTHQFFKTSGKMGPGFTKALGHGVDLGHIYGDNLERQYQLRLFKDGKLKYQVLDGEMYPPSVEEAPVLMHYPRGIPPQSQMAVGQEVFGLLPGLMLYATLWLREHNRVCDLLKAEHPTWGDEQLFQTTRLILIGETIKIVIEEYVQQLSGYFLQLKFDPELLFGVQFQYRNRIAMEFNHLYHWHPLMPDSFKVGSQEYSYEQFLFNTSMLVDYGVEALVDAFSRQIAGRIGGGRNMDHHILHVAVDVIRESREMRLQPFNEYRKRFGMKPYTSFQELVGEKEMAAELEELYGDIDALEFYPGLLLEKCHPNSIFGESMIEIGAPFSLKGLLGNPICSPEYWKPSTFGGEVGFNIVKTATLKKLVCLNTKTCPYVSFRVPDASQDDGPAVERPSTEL

SMILES | IC50 [1] | IC50 [2] | IC50 [3] | IC50 [4] | ED50 (Rattus norvegicus [5]) | ED50 (Rattus norvegicus [6]) | ED50 (Rattus norvegicus [7]) | Cr leakage (Rattus norvegicus [8]) | ED50 (Rattus norvegicus [9])
Cc1ccncc1C1=C(c2ccc(S(C)(=O)=O)cc2)CCC1=O | 440 nM | 5500 nM | 4100 nM | 450 nM |  |  |  |  | 
CS(=O)(=O)c1ccc(C2=C(C#Cc3ccccc3)C(=O)CC2)cc1 | 6 nM |  |  | 640 nM |  |  |  |  | 
CS(=O)(=O)c1ccc(C2=C(c3cccnc3)C(=O)CC2)cc1 | 170 nM | 34000 nM | 73000 nM | 640 nM | 0.6 mg/kg | 0.7 mg/kg | 1.7 mg/kg | Clean | 0.7 mg/kg
CS(=O)(=O)c1ccc(C2=C(c3ccc(Cl)c(F)c3)C(=O)CC2)cc1 | 15 nM | 700 nM | 100 nM | 150 nM |  |  |  |  | 
CS(=O)(=O)c1ccc(C2=C(c3cccc(F)c3)C(=O)CC2)cc1 | 14 nM | 6600 nM |  | 340 nM |  |  | 6.4 mg/kg |  | 
CS(=O)(=O)c1ccc(C2=C(c3cc4ccccc4s3)C(=O)CC2)cc1 | 14 nM | 100 nM |  | 80 nM |  |  |  |  | 
CS(=O)(=O)c1ccc(C2=C(Oc3cc(F)cc(F)c3)C(=O)CC2)cc1 | 17 nM | 2700 nM | 94000 nM | 1100 nM |  |  | 6.6 mg/kg |  | 
CS(=O)(=O)c1ccc(C2=C(c3ccccc3)C(=O)CC2)cc1 | 11 nM | 3100 nM | 4100 nM |  |  |  | 10 mg/kg |  | 
COc1ccncc1C1=C(c2ccc(S(C)(=O)=O)cc2)CCC1=O | 150 nM | 60 nM |  | 90 nM |  |  |  |  | 
CS(=O)(=O)c1ccc(C2=C(c3ccc(F)c(Cl)c3)C(=O)CC2)cc1 | 9 nM | 300 nM |  | 90 nM |  |  |  |  | 
CS(=O)(=O)c1ccc(C2=C(c3cc(Br)ccn3)C(=O)CC2)cc1 | 630 nM | 18000 nM |  | 470 nM |  |  |  |  | 
Cc1ccc(-c2cc(C(F)(F)F)nn2-c2ccc(S(N)(=O)=O)cc2)cc1 [CELECOXIB] |  |  |  |  |  |  | 3.2 mg/kg |  | 
CS(=O)(=O)c1ccc(C2=C(c3ccccn3)C(=O)CC2)cc1 | 1530 nM | > 10000 nM |  | 9800 nM |  |  |  |  | 
CS(=O)(=O)c1ccc(C2=C(c3ccc(F)c(F)c3)C(=O)CC2)cc1 | 14 nM | 1700 nM | 3200 nM | 210 nM |  |  |  |  | 
CS(=O)(=O)c1ccc(C2=C(c3cc(Cl)c(Cl)c(Cl)c3)C(=O)CC2)cc1 | 6 nM | 2500 nM |  | 930 nM |  |  |  |  | 
CS(=O)(=O)c1ccc(C2=C(c3cncc(Br)c3)C(=O)CC2)cc1 | 300 nM | > 100000 nM |  | 1700 nM |  |  |  |  | 
CS(=O)(=O)c1ccc(C2=C(c3cc(Cl)ccn3)C(=O)CC2)cc1 | 190 nM | 27000 nM | 34000 nM | 520 nM |  |  | 2.5 mg/kg |  | 
CS(=O)(=O)c1ccc(C2=C(c3cc(Cl)cc(Cl)c3)C(=O)CC2)cc1 | 14 nM | 9200 nM | > 100000 nM | 280 nM |  |  | > 10 mg/kg |  | 
CS(=O)(=O)c1ccc(C2=C(/C=C/c3ccc(F)cc3)C(=O)CC2)cc1 | 175 nM |  | 27000 nM | 500 nM |  |  | > 10 mg/kg |  | 
CC(C)(C)C#CC1=C(c2ccc(S(C)(=O)=O)cc2)CCC1=O | 150 nM | > 100000 nM |  | 5200 nM |  |  |  |  | 
CS(=O)(=O)c1ccc(C2=C(c3ccccc3)C(=O)OC2)cc1 [ROFECOXIB] |  |  |  |  |  |  | 1.7 mg/kg |  | 
CS(=O)(=O)c1ccc(C2=C(c3cncc(Cl)c3)C(=O)CC2)cc1 |  | > 100000 nM | > 100000 nM |  |  |  | 1.3 mg/kg |  | 
CS(=O)(=O)c1ccc(C2=C(c3cc(F)cc(F)c3)C(=O)CC2)cc1 | 15 nM |  | 61000 nM | 620 nM | 4 mg/kg | 0.8 mg/kg | 2.6 mg/kg | Clean | 3 mg/kg
CS(=O)(=O)c1ccc(C2=C(c3ccc(F)cc3)C(=O)CC2)cc1 | 19 nM | 500 nM | 3700 nM | 80 nM |  |  | 3 mg/kg |  | 
